Experimental data from ChEMBL document CHEMBL1123657, “Anthrapyrazole anticancer agents. Synthesis and structure-activity relationships against murine leukemias” (J Med Chem, 1987).

How the values were obtained:
[1] = system: P388; assay: Optimal dose per injection in mg/kg required to inhibit growth of P388 leukemia cells in mice; assay type: functional, Mus musculus
In short: (§1)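 P388 leukemia implanted ip in mice; drug given ip on days 1 and 5 (ip/ip; D1,5), dosed in mg/kg per injection. Read-out is treated/control (T/C, %) with cures counted, reported at the optimal dose.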

[2] = system: L1210; assay: Tested in vitro against murine L1210 leukemia.; assay type: functional, cell-based; settings: Mus musculus
[3] = system: P388; assay: Activity against P388 leukemia cells in mice, by intraperitoneal dosing and net log tumor cell kill was reported; assay type: functional, Mus musculus
[4] = system: P388; assay: Inhibition of P388 leukemia cells in mice, measured as percent treated to the control values with the number of 30 day survivors; assay type: functional, Mus musculus; in short: as §1

| SMILES | Dose [1] | IC50 [2] | Activity [3] | T/C [4] |
| --- | --- | --- | --- | --- |
| CN(CCO)CCn1nc2c3c(c(NCCNCCO)ccc31)C(=O)c1c(O)ccc(O)c1-2.Cl | 12.5 mg/kg | 330 nM | 4.2 |  |
| CN(C)CCn1nc2c3c(c(NCCN)ccc31)C(=O)c1c(O)ccc(O)c1-2.Cl | 12.5 mg/kg | 220 nM | >6.6 | 263% |
| Cl.NCCNc1ccc2c3c(nn2CCNCCO)-c2c(O)ccc(O)c2C(=O)c13 | 3.12 mg/kg | 1600 nM | 4.8 | 197% |
| CCCCCCNc1ccc2c3c(nn2CCN(CC)CC)-c2ccccc2C(=O)c13.Cl | 200 mg/kg | 2000 nM | -1.4 | 110% |
| CN1CCN(c2ccc3c4c(nn3CCNCCO)-c3c(O)ccc(O)c3C(=O)c24)CC1.Cl | 12.5 mg/kg | 430 nM | 3.8 | 192% |
| CN(C)CCCn1nc2c3c(c(NCCNCCO)ccc31)C(=O)c1c(O)ccc(O)c1-2.Cl | 12.5 mg/kg | 590 nM | 5.4 |  |
| CCN(CC)CCNc1ccc2c3c(c4ccccc4c(O)c13)N=N2.Cl | 400 mg/kg | 1500 nM | -1.4 | 111% |
| CCN(CC)CCn1nc2c3c(c(NCCN4CCN(C(=O)OCc5ccccc5)CC4)ccc31)C(=O)c1ccccc1-2 |  | 390 nM |  |  |
| CN(C)CCNc1ccc2c3c(nn2CCO)-c2c(O)ccc(O)c2C(=O)c13.Cl | 200 mg/kg | 15 nM | 6.6 | 283% |
| Cl.O=C1c2c(NCCNCCO)cccc2-c2nn(CCNCCO)c3cccc1c23 | 12.5 mg/kg | 390 nM | -0.3 | 133% |
| Cl.NCCNCCNc1ccc2c3c(nn2CCNCCO)-c2c(O)ccc(O)c2C(=O)c13 | 25 mg/kg | 330 nM | >6.6 | 277% |
| CCN(CC)CCNc1ccc2c3c(nn2C)-c2c(O)ccc(O)c2C(=O)c13.Cl | 400 mg/kg | 450 nM | 1.3 | 152% |
| CNCCn1nc2c3c(c(NCCNCCO)ccc31)C(=O)c1c(O)ccc(O)c1-2.Cl | 3.12 mg/kg | 440 nM | >6.8 | 324% |
| CN(C)CCNCCNc1ccc2c3c(nn2CCNCCO)-c2c(O)ccc(O)c2C(=O)c13.Cl | 50 mg/kg | 760 nM | >6.8 | 254% |
| Cl.NCCn1nc2c3c(c(NCCCNCCO)ccc31)C(=O)c1c(O)ccc(O)c1-2 | 6.25 mg/kg | 870 nM | 3.4 | 194% |
| Cl.Cn1nc2c3c(c(NCCN)ccc31)C(=O)c1c(O)ccc(O)c1-2 | 12.5 mg/kg | 240 nM | 0 | 138% |
| CCN(CC)CCn1nc2c3c(c(NCCN4CCNCC4)ccc31)C(=O)c1ccccc1-2.Cl | 25 mg/kg | 500 nM | -1.3 | 109% |
| Cl.O=C1c2ccccc2-c2nn(CCNCCO)c3ccc(NCCO)c1c23 | 25 mg/kg | 750 nM | 0.1 | 139% |
| CN(C)CCN(C)c1ccc2c3c(nn2CCNCCO)-c2c(O)ccc(O)c2C(=O)c13.Cl | 12.5 mg/kg | 630 nM | 4.9 |  |
| CN(C)CCCn1nc2c3c(c(NCCN)ccc31)C(=O)c1c(O)ccc(O)c1-2.Cl | 12.5 mg/kg | 200 nM | 6.6 | 230% |
| CCN(CC)CC(O)Cn1nc2c3c(c(NCCNCCO)ccc31)C(=O)c1c(O)ccc(O)c1-2.Cl (stereo unspecified) | 12.5 mg/kg | 840 nM | 5.3 | 223% |
| CCN(CC)CCn1nc2c3c(c(NCCNC)ccc31)C(=O)c1ccccc1-2.Cl | 25 mg/kg | 27 nM | 0.7 | 138% |

| SMILES | Dose [1] | IC50 [2] | Activity [3] | T/C [4] |
| --- | --- | --- | --- | --- |
| Cl.Cn1nc2c3c(c(NCCNCCO)ccc31)C(=O)c1c(O)ccc(O)c1-2 | 100 mg/kg | 150 nM | 2.9 |  |
| CN(C)CCNc1ccc2c3c(nn2Cc2ccccc2)-c2c(O)ccc(O)c2C(=O)c13.Cl | 25 mg/kg | 860 nM | -1.5 | 104% |
| Cl.O=C1c2c(O)ccc(O)c2-c2nn(CCO)c3ccc(NCCN4CCOCC4)c1c23 | 400 mg/kg | 1100 nM | -1.2 | 122% |
| CCN(CC)CCCCNc1ccc2c3c(nn2CCN(CC)CC)-c2ccccc2C(=O)c13.Cl | 25 mg/kg | 620 nM | -1.4 | 107% |
| Cl.OCCNCCNc1ccc2c3c(c4ccccc4c(O)c13)N=N2 | 100 mg/kg | 2200 nM | -0.8 | 126% |
| CCN(CC)CCNc1ccc2c3c(nn2CC(O)CN(CC)CC)-c2c(O)ccc(O)c2C(=O)c13.Cl (stereo unspecified) | 100 mg/kg | 1300 nM | 1.2 |  |
| CN(C)CCNCCNc1ccc2c3c(nn2CCCN)-c2c(O)ccc(O)c2C(=O)c13.Cl | 25 mg/kg | 640 nM | 5.6 | 228% |
| Cl.NCCNc1ccc2c3c(nn2CCO)-c2c(O)ccc(O)c2C(=O)c13 | 100 mg/kg | 480 nM | 6.8 | 196% |
| Cl.Cn1nc2c3c(cccc31)C(=O)c1c(NCCNCCO)cccc1-2 | 200 mg/kg | 1200 nM | -1.3 | 118% |
| CNCCNc1ccc2c3c(nn2CCN)-c2c(O)ccc(O)c2C(=O)c13 |  | 700 nM |  |  |
| Cl.NCCNc1ccc2c3c(nn2CCN)-c2c(O)ccc(O)c2C(=O)c13 | 12.5 mg/kg | 480 nM | 5.6 | 221% |
| Cl.O=C1c2c(O)ccc(O)c2-c2nn(CCNCCO)c3ccc(NCCNCCO)c1c23 | 6.25 mg/kg | 740 nM | 4.6 |  |
| CN(C)CCNCCNc1ccc2c3c(nn2CCN)-c2c(O)ccc(O)c2C(=O)c13.Cl | 50 mg/kg | 930 nM | 6.4 | 242% |
| NCCCNc1ccc2c3c(nn2CCN)-c2c(O)ccc(O)c2C(=O)c13 |  | 310 nM |  |  |
| CN(C)CCNc1ccc2c3c(nn2CCNCCO)-c2c(O)ccc(O)c2C(=O)c13.Cl | 12.5 mg/kg | 230 nM | >6.6 | 250% |
| CCN(CC)CCNc1ccc2c3c(nn2C)-c2ccccc2C(=O)c13.Cl | 400 mg/kg | 670 nM | -1.5 | 98% |
| Cl.NCCn1nc2c3c(c(NCCNCCO)ccc31)C(=O)c1ccccc1-2 | 25 mg/kg | 80 nM | 3.7 |  |
| CCN(CC)CCNc1ccc2c3c(nn2CCNCCO)-c2c(O)ccc(O)c2C(=O)c13.Cl | 50 mg/kg | 510 nM | >6.7 |  |
| Cl.O=C1c2ccccc2-c2nn(CCO)c3ccc(NCCNCCO)c1c23 | 25 mg/kg | 1800 nM | -0.9 | 125% |
| Br.CCN(CC)CCn1nc2c3c(c(NCCNC)ccc31)C(=O)c1c(O)ccc(O)c1-2 | 25 mg/kg | 7400 nM | >7.1 |  |
| CCN(CC)CCn1nc2c3c(c(NCCN4CCOCC4)ccc31)C(=O)c1ccccc1-2.Cl | 400 mg/kg | 480 nM | >6.8 |  |
| Cl.NCCNc1ccc2c3c(nn2CCNCCO)-c2ccccc2C(=O)c13 | 25 mg/kg | 69 nM | 4.4 |  |
